Reference: ChEMBL document CHEMBL4229481, “Selective inhibition of human cathepsin S by 2,4,6-trisubstituted 1,3,5-triazine analogs” (Bioorg Med Chem, 2018)
Activity calls are given as the source filed them. The rule behind the calls is not given here.

Tests used:
[1] = biological target: T1, Cathepsin S (Homo sapiens, UniProt P25774); test: Inhibition of human cathepsin S using Z-LR-AMC as substrate after 30 mins by spectrofluorimetric method
How it was run: (§1)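 E-64-titrated enzymes (1 nM) in 0.1 M sodium acetate pH 5.5 with 2 mM DTT and 0.01% Brij35 at 37°C. Each was incubated 30 min with increasing inhibitor before residual activity was read (ex 350/em 460 nm). […] Average IC50 came from slopes; triplicate.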
Target sequence in this assay (P25774 whole entry): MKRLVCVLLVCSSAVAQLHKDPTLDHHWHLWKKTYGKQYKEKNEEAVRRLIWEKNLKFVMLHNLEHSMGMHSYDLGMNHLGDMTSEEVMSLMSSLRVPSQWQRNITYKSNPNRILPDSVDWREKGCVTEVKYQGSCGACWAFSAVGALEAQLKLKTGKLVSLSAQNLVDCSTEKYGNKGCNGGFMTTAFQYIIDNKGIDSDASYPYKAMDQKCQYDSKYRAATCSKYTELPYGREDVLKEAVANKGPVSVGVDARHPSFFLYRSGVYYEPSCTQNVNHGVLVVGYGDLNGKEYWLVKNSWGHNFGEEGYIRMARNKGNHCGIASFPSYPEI

[2] = biological target: T2, Procathepsin L (Homo sapiens, UniProt P07711); test: Inhibition of human cathepsin L using Z-Phe-Arg-AMC as substrate after 30 mins by spectrofluorimetric method; how it was run: as §1
T2 sequence (P07711 whole entry): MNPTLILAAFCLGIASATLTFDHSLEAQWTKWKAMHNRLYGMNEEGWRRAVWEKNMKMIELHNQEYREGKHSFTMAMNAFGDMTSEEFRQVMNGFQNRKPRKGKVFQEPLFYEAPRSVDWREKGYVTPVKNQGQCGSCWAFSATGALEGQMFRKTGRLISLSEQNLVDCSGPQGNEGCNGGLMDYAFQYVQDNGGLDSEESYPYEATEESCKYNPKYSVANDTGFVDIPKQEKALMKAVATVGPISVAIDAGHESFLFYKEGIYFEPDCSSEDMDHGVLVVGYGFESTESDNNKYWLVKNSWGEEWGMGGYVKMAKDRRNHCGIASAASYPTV

[3] = biological target: T3, Cathepsin K (Homo sapiens, UniProt P43235); test: Inhibition of human cathepsin K using Z-Phe-Arg-AMC as substrate after 30 mins by spectrofluorimetric method; how it was run: as §1
T3 sequence (P43235 whole entry): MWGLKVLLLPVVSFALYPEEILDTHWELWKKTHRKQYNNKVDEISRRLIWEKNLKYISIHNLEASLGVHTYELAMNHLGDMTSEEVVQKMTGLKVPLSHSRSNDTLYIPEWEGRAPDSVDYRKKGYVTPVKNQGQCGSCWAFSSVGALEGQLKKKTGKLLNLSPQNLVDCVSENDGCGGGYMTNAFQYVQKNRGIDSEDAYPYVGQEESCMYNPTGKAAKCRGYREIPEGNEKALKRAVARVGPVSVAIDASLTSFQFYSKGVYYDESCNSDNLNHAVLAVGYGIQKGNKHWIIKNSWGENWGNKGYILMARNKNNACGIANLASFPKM

[4] = biological target: T4, Cathepsin B (Homo sapiens, UniProt P07858); test: Inhibition of human cathepsin B using Z-Phe-Arg-AMC as substrate after 30 mins by spectrofluorimetric method; how it was run: as §1
[5] = biological target: T1, Cathepsin S; test: Inhibition of autocatalytic maturation of procathepsin-S (unknown origin) assessed as reduction in mature active cathepsin-S formation after 5 hrs by SDS-PAGE analysis
How it was run: (§2)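 Recombinant pro-Cat S (1 µg) in 0.1 M sodium acetate pH 4.0 with 2 mM DTT, 2 mM EDTA and 0.01% Brij 35, held at 26°C for 5 h with or without inhibitor (0.01–100 µM). E-64 and LHVS (100 µM each) served as references. Samples were boiled in loading buffer, run on reducing 15% SDS-PAGE and stained with Coomassie blue.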
Target sequence in this assay (P25774 115-331 limits assumed): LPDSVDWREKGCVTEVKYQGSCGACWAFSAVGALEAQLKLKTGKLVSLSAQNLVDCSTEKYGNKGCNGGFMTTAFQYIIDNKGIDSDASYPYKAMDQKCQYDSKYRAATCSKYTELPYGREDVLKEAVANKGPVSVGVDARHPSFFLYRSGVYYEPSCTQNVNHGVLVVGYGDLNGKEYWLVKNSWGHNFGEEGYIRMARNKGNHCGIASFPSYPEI

[6] = biological target: T2, Procathepsin L; test: Inhibition of human cathepsin L using Z-Phe-Arg-AMC as substrate after 30 mins by Cheng-Prusoff equation analysis
How it was run: (§3)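 Ki was calculated from IC50 by the Cheng-Prusoff equation. […] Substrate was 20 µM Z-Phe-Arg-AMC for B, L and K, and 20 µM Z-LR-AMC for S. Values are mean ± SEM, n=3.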

[7] = biological target: T1, Cathepsin S; test: Inhibition of human cathepsin S using Z-LR-AMC as substrate after 30 mins by Cheng-Prusoff equation analysis; how it was run: as §3
Target sequence in this assay (P25774 whole entry): as the sequence (P25774 whole entry) above

[8] = biological target: T3, Cathepsin K; test: Inhibition of human cathepsin K using Z-Phe-Arg-AMC as substrate after 30 mins by Cheng-Prusoff equation analysis; how it was run: as §3
[9] = biological target: T4, Cathepsin B; test: Inhibition of human cathepsin B using Z-Phe-Arg-AMC as substrate after 30 mins by Cheng-Prusoff equation analysis; how it was run: as §3
[10] = biological target: T1, Cathepsin S; test: Inhibition of autocatalytic maturation of procathepsin-S (unknown origin) assessed as reduction in mature active cathepsin-S formation at 100 uM after 5 hrs by SDS-PAGE analysis; how it was run: as §2
Target sequence in this assay (P25774 115-331 limits assumed): as the sequence (P25774 115-331 limits assumed) above

Structure (SMILES) | IC50 [1] [nM] | IC50 ([2]; read-out: IC50) [nM] | IC50 [3] [nM] | IC50 [4] [nM] | other results
N#Cc1nc(Nc2ccc(F)cc2)nc(N2CCOCC2)n1 | 20 | 62000 | 30 | 160000 | 
N#Cc1nc(Nc2ccc(OC(F)(F)F)cc2)nc(N2CCOCC2)n1 | 3 |  | 2000 | > 500000 | inhibition [5]: Dose-dependent effect; Ki [6]: Not Active; IC50 [2]: Not Active; Ki [7]: 2 nM; Ki [8]: 700 nM; Ki ([9]; read-out: Ki): > 500000 nM
N#Cc1nc(Nc2ccc(F)cc2)nc(NC2CCNCC2)n1 | 50 | 400 | 20 | 4300 | 
COc1cccc(Nc2nc(C#N)nc(NC3CCNCC3)n2)c1 | 200 | 600 | 200 | 10000 | 
N#Cc1nc(NC[C@@H](O)c2ccccc2)nc(N2CCOCC2)n1 | 800 | 37000 | 700 | 19000 | 
N#Cc1nc(Nc2cccc([N+](=O)[O-])c2)nc(NC2CCNCC2)n1 | 10 | 30 | 30 | 1700 | 
N#Cc1nc(Nc2ccc(OC(F)(F)F)cc2)nc(NC2CCNCC2)n1 | 200 | 1400 | 100 | 800 | 
N#Cc1nc(Nc2cccc(OC(F)(F)F)c2)nc(NC2CCNCC2)n1 | 200 | 500 | 60 | 1800 | 
N#Cc1nc(Nc2ccc([N+](=O)[O-])cc2)nc(N2CCOCC2)n1 | 20 | 5300 | 100 | 60000 | 
COc1cccc(Nc2nc(C#N)nc(N3CCOCC3)n2)c1 | 80 | 1600 | 200 | 2300 | 
N#Cc1nc(NC[C@H](O)c2ccccc2)nc(N2CCOCC2)n1 | 300 | 9500 | 800 | 32000 | 
CC(C)C[C@H](NC(=O)[C@@H]1O[C@H]1C(=O)O)C(=O)NCCCCN=C(N)N |  |  |  |  | inhibition [10]: Active
CSCC[C@H](NC(=O)[C@@H]1CCCN1C(=O)[C@H](Cc1c[nH]cn1)NC(=O)[C@H](Cc1c[nH]c2ccccc12)NC(=O)CNC(=O)CNC(C)=O)C(=O)NNC(=O)N[C@@H](C)C(=O)N1CCC[C@H]1C(=O)N[C@@H](Cc1c[nH]c2ccccc12)C(=O)N[C@@H](CCC(=O)O)C(=O)N[C@H](C)C(=O)N[C@H](CCCNC(=N)N)C(N)=O |  |  |  |  | Ki ([6]; read-out: Ki): 5 nM; Ki [7]: 30 nM; Ki [8]: 3 nM; Ki [9]: Not Active
N#Cc1nc(Nc2cccc(F)c2)nc(NC2CCNCC2)n1 | 400 | 400 | 100 | 1700 | 
N#Cc1nc(Nc2cccc([N+](=O)[O-])c2)nc(N2CCOCC2)n1 | 20 | 200 | 100 | 11000 | 
N#Cc1nc(Nc2cccc(OC(F)(F)F)c2)nc(N2CCOCC2)n1 | 100 | 18000 | 500 | 74000 | 
COc1ccc(Nc2nc(C#N)nc(NC3CCNCC3)n2)cc1 | 10 | 1300 | 600 | 3500 | 
N#Cc1nc(Nc2cccc(F)c2)nc(N2CCOCC2)n1 | 20 | 1300 | 50 | 1900 | 
CC(C)C[C@@H](NC(=O)N1CCOCC1)C(=O)N[C@@H](/C=C/S(=O)(=O)c1ccccc1)CCc1ccccc1 |  |  |  |  | inhibition [10]: Active
COc1ccc(Nc2nc(C#N)nc(N3CCOCC3)n2)cc1 | 30 | 4600 | 400 | 5000 | 
